Published values pooled from the literature.
Lines come from different studies, so protocols differ.
Target: RAF proto-oncogene serine/threonine-protein kinase (RAF1, Homo sapiens, UniProt P04049)

CCCCC(=O)Nc1ccc(-c2ccc3ncn(CCC)c(=O)c3c2)cn1
remaining binding (binding; competition with immobilised ligand; 0.5 µM): 80%

COc1ccc2oc(-c3ccc4nc(N)oc4c3)c/c(=N\c3ccccc3NC(=O)CCN)c2c1
remaining binding (binding; 1 µM): 104%

C=CC(=O)N1CCC([C@@H]2CCNc3c(C(N)=O)c(-c4ccc(Oc5ccccc5)cc4)nn32)CC1
inhibition (enzyme activity; inhibitor; 1 µM): 0%

C#Cc1cnc(Nc2ccnc(CO)c2)nc1Nc1ccccc1S(C)(=O)=NC#N (stereo not shown)
remaining signal (cell-free assay; 1 µM): 85%

C#Cc1cc(-c2cc(Nc3nc(N[C@@H](C)c4ccc(F)cn4)ncc3Cl)n[nH]2)ccc1C=O
inhibition (enzyme activity; inhibitor; 0.2 µM): 13.8%

COc1ccc2[nH]c3c4[nH]c5ccc(OC)cc5c4c4c(c3c2c1)C(=O)NC4=O
remaining binding (binding; competition with immobilised ligand; 1 µM): 100%

N#Cc1ccc(NC(=O)Nc2ccccc2)cc1
remaining binding (cell-free assay; competition with immobilised ligand; 25 µM): 98%

Cc1cc(O)c(-c2ccc([C@@H](C)CN(C)C)cc2)c2c1[nH]c(=O)c1sccc12
inhibition (enzyme activity; inhibitor; 0.1 µM): 7.07%

Cc1ccc(NC(=O)c2ccnc(C(F)(F)F)c2)cc1-c1cc(OCCO)nc(N2CCOCC2)c1
remaining binding (binding; competition with immobilised ligand; 1 µM): 1.2%

CO[C@@H]1[C@H](N(C)C(=O)c2ccccc2)C[C@H]2O[C@]1(C)n1c3ccccc3c3c4c(c5c6ccccc6n2c5c31)C(=O)NC4
inhibition (enzyme activity; inhibitor; 1 µM): 0%
